Entries after “also recorded” stand apart in the source; their conditions may differ.
System: Japanese patients with solid tumors
Assay: Phase I dose-escalation study: safety, tolerability, DLT and MTD
Type: in vivo, human
Settings: for Dose-limiting toxicities (DLTs): cycle 1
How it was run: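 Oral test compound (tosylate salt) was given QD on days 1–21 of 28-day cycles in cohorts of 3–6 patients at 60, 90 or 120 mg. Escalation used a modified continual reassessment method (Bayesian logistic regression, escalation with overdose control). DLT window was cycle 1 (28 days). AEs were coded with MedDRA 18.0 and graded by CTCAE v4.0 (Japanese). Analysis covered patients receiving ≥1 dose.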

[1] = Cohort 1 60 mg/d (n = 3), All grades
[2] = Cohort 1 60 mg/d (n = 3), Grade ≥ 3
[3] = Cohort 2 90 mg/d (n = 11), All grades
[4] = Cohort 2 90 mg/d (n = 11), Grade ≥ 3
[5] = Cohort 3 120 mg/d (n = 4), All grades

`CC1(C)CCC2(CC1)N[C@@H](C(=O)N[C@@H]1CC[C@@H](C(N)=O)OC1)[C@H](c1ccnc(Cl)c1F)[C@]21C(=O)Nc2cc(Cl)ccc21` [milademetan, Milademetan] showed a Dose interruptions (60 mg/day) of 2 n, a Dose interruptions (90 mg/day) of 5 n and a Dose interruptions (120 mg/day) of 3 n. The “Dose-limiting toxicities (DLTs)” value (120 mg/day cohort) was “three events of platelet count decreased and one nausea; also recorded: Four DLTs were observed in four patients”, the “Dose-limiting toxicities (DLTs)” value (60-mg and 90-mg cohorts) was “No DLTs occurred” and the “TEAE: Alanine aminotransferase increased” value [1] was 1 (33.3) n (%). For the same molecule, the “TEAE: Anemia” value [1] was 0 (0.0) n (%), the “TEAE: Aspartate aminotransferase increased” value [1] was 0 (0.0) n (%) and the “TEAE: Constipation” value [1] was 2 (66.7) n (%). The “TEAE: Decreased appetite” value [1] was 2 (66.7) n (%), the “TEAE: Diarrhea” value [1] was 0 (0.0) n (%) and the “TEAE: Disease progression” value [1] was 0 (0.0) n (%). For the same molecule, the “TEAE: Fatigue” value [1] was 2 (66.7) n (%), the “TEAE: Hypoalbuminemia” value [1] was 1 (33.3) n (%) and the “TEAE: Hyponatremia” value [1] was 0 (0.0) n (%). The “TEAE: Hypophosphataemic rickets” value [1] was 0 (0.0) n (%), the “TEAE: Jaundice cholestatic” value [1] was 0 (0.0) n (%) and the “TEAE: Lymphangiosis carcinomatosa” value [1] was 1 (33.3) n (%). The “TEAE: Lymphocyte count decreased” value [1] was 1 (33.3) n (%), the “TEAE: Nausea” value [1] was 3 (100.0) n (%) and the “TEAE: Neutrophil count decreased” value [1] was 0 (0.0) n (%). For the same molecule, the “TEAE: Platelet count decreased” value [1] was 0 (0.0) n (%), the “TEAE: Pyrexia” value [1] was 0 (0.0) n (%) and the “TEAE: Sepsis” value [1] was 0 (0.0) n (%). For the same molecule, the “TEAE: Urinary tract infection” value [1] was 0 (0.0) n (%), the “TEAE: Vomiting” value [1] was 0 (0.0) n (%) and the “TEAE: White blood cell count decreased” value [1] was 1 (33.3) n (%). The “TEAE: Alanine aminotransferase increased” value [2] was 0 (0.0) n (%), the “TEAE: Anemia” value [2] was 0 (0.0) n (%) and the “TEAE: Aspartate aminotransferase increased” value [2] was 0 (0.0) n (%). For the same molecule, the “TEAE: Constipation” value [2] was 0 (0.0) n (%), the “TEAE: Decreased appetite” value [2] was 0 (0.0) n (%) and the “TEAE: Diarrhea” value [2] was 0 (0.0) n (%). The “TEAE: Disease progression” value [2] was 0 (0.0) n (%), the “TEAE: Fatigue” value [2] was 0 (0.0) n (%) and the “TEAE: Hypoalbuminemia” value [2] was 0 (0.0) n (%). For the same molecule, the “TEAE: Hyponatremia” value [2] was 0 (0.0) n (%), the “TEAE: Hypophosphataemic rickets” value [2] was 0 (0.0) n (%) and the “TEAE: Jaundice cholestatic” value [2] was 0 (0.0) n (%). For the same molecule, the “TEAE: Lymphangiosis carcinomatosa” value [2] was 1 (33.3) n (%), the “TEAE: Lymphocyte count decreased” value [2] was 0 (0.0) n (%) and the “TEAE: Nausea” value [2] was 0 (0.0) n (%). For the same molecule, the “TEAE: Neutrophil count decreased” value [2] was 0 (0.0) n (%), the “TEAE: Platelet count decreased” value [2] was 0 (0.0) n (%) and the “TEAE: Pyrexia” value [2] was 0 (0.0) n (%). The “TEAE: Sepsis” value [2] was 0 (0.0) n (%), the “TEAE: Urinary tract infection” value [2] was 0 (0.0) n (%) and the “TEAE: Vomiting” value [2] was 0 (0.0) n (%). The “TEAE: White blood cell count decreased” value [2] was 0 (0.0) n (%), the “TEAE: Alanine aminotransferase increased” value [3] was 1 (9.1) n (%) and the “TEAE: Anemia” value [3] was 7 (63.6) n (%). For the same molecule, the “TEAE: Aspartate aminotransferase increased” value [3] was 2 (18.2) n (%), the “TEAE: Constipation” value [3] was 2 (18.2) n (%) and the “TEAE: Decreased appetite” value [3] was 6 (54.5) n (%). The “TEAE: Diarrhea” value [3] was 3 (27.3) n (%), the “TEAE: Disease progression” value [3] was 0 (0.0) n (%) and the “TEAE: Fatigue” value [3] was 6 (54.5) n (%). For the same molecule, the “TEAE: Hypoalbuminemia” value [3] was 6 (54.5) n (%), the “TEAE: Hyponatremia” value [3] was 3 (27.3) n (%) and the “TEAE: Hypophosphataemic rickets” value [3] was 1 (9.1) n (%). For the same molecule, the “TEAE: Jaundice cholestatic” value [3] was 1 (9.1) n (%), the “TEAE: Lymphangiosis carcinomatosa” value [3] was 0 (0.0) n (%) and the “TEAE: Lymphocyte count decreased” value [3] was 1 (9.1) n (%). The “TEAE: Nausea” value [3] was 7 (63.6) n (%), the “TEAE: Neutrophil count decreased” value [3] was 3 (27.3) n (%) and the “TEAE: Platelet count decreased” value [3] was 8 (72.7) n (%). For the same molecule, the “TEAE: Pyrexia” value [3] was 3 (27.3) n (%), the “TEAE: Sepsis” value [3] was 0 (0.0) n (%) and the “TEAE: Urinary tract infection” value [3] was 1 (9.1) n (%). For the same molecule, the “TEAE: Vomiting” value [3] was 3 (27.3) n (%), the “TEAE: White blood cell count decreased” value [3] was 6 (54.5) n (%) and the “TEAE: Alanine aminotransferase increased” value [4] was 1 (9.1) n (%). For the same molecule, the “TEAE: Anemia” value [4] was 3 (27.3) n (%), the “TEAE: Aspartate aminotransferase increased” value [4] was 0 (0.0) n (%) and the “TEAE: Constipation” value [4] was 0 (0.0) n (%). For the same molecule, the “TEAE: Decreased appetite” value [4] was 0 (0.0) n (%), the “TEAE: Diarrhea” value [4] was 0 (0.0) n (%) and the “TEAE: Disease progression” value [4] was 0 (0.0) n (%). The “TEAE: Fatigue” value [4] was 0 (0.0) n (%), the “TEAE: Hypoalbuminemia” value [4] was 0 (0.0) n (%) and the “TEAE: Hyponatremia” value [4] was 1 (9.1) n (%). The “TEAE: Hypophosphataemic rickets” value [4] was 1 (9.1) n (%), the “TEAE: Jaundice cholestatic” value [4] was 1 (9.1) n (%) and the “TEAE: Lymphangiosis carcinomatosa” value [4] was 0 (0.0) n (%). For the same molecule, the “TEAE: Lymphocyte count decreased” value [4] was 0 (0.0) n (%), the “TEAE: Nausea” value [4] was 0 (0.0) n (%) and the “TEAE: Neutrophil count decreased” value [4] was 0 (0.0) n (%). For the same molecule, the “TEAE: Platelet count decreased” value [4] was 1 (9.1) n (%), the “TEAE: Pyrexia” value [4] was 0 (0.0) n (%) and the “TEAE: Sepsis” value [4] was 0 (0.0) n (%). For the same molecule, the “TEAE: Urinary tract infection” value [4] was 1 (9.1) n (%), the “TEAE: Vomiting” value [4] was 0 (0.0) n (%) and the “TEAE: White blood cell count decreased” value [4] was 0 (0.0) n (%). For the same molecule, the “TEAE: Alanine aminotransferase increased” value [5] was 2 (50.0) n (%), the “TEAE: Anemia” value [5] was 2 (50.0) n (%) and the “TEAE: Aspartate aminotransferase increased” value [5] was 2 (50.0) n (%). For the same molecule, the “TEAE: Constipation” value [5] was 1 (25.0) n (%), the “TEAE: Decreased appetite” value [5] was 3 (75.0) n (%) and the “TEAE: Diarrhea” value [5] was 2 (50.0) n (%). The “TEAE: Disease progression” value [5] was 1 (25.0) n (%), the “TEAE: Fatigue” value [5] was 1 (25.0) n (%) and the “TEAE: Hypoalbuminemia” value [5] was 1 (25.0) n (%). For the same molecule, the “TEAE: Hyponatremia” value [5] was 2 (50.0) n (%).
